The results in this text go back to ChEMBL document CHEMBL2086366, “Chemical optimization of new ligands of the low-density lipoprotein receptor as potential vectors for central nervous system targeting” (J Med Chem, 2012).

As a reminder, the inhibition is the share of the control response that was lost under treatment. A low value points to a response near the control. Broadly, the half-life is how long it takes for the measured level to halve. A low value points to fast loss.

Where a SMILES comes first, the peptide text is derived from it. Bridges are numbered along the chain shown (N, C = ends).

Low-density lipoprotein receptor (Homo sapiens), sequence (P01130 whole entry, the tested form may be a part): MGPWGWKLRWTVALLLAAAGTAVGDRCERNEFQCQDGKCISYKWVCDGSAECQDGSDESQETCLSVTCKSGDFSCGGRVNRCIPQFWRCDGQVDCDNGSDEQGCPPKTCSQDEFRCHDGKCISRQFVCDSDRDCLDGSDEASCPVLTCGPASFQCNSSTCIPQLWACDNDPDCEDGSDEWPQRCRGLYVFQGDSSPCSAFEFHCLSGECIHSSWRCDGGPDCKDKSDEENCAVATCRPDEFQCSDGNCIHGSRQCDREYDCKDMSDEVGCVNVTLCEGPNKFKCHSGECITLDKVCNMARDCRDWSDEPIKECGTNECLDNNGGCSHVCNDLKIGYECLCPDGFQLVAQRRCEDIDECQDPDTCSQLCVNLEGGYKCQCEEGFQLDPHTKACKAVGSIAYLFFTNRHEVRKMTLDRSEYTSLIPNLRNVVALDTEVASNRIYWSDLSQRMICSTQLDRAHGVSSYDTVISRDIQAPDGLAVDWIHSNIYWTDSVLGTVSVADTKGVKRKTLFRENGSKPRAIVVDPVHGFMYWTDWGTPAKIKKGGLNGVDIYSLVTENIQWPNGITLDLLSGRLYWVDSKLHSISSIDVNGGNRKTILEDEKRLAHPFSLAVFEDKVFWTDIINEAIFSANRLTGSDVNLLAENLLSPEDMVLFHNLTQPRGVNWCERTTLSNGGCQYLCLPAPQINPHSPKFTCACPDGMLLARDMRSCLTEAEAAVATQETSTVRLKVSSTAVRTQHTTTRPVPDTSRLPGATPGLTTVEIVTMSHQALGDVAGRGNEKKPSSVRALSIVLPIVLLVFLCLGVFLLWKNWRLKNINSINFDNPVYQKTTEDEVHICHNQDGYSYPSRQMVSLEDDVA

The first data set has as its target Low-density lipoprotein receptor (Homo sapiens) (UniProt P01130). As to the kind of experiment: Displacement of S-tagged Ac-DSGL[CMPRLRGC]cDPR-NH2 from human DsRed2-fused LDLR expressed in CHO cells at 10 uM after 1 hr by FRET assay. Format: cell-based.
Conditions: not given; call rule not given here
An outline of the steps:
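CHO cells stably expressing hLDLR-DsRed2 (Ham-F12, 5% FBS, Geneticin) at 800 000 cells/well were incubated in triplicate with S-tagged reference peptide (10 μM) plus test peptide (10 μM) in Ham-F12/1% BSA, 1 h, 37 °C. Scrambled and untagged peptide controls were included; values are means of at least three points.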
Consider `CSCC[C@H](NC(=O)[C@H](CS)NC(=O)[C@H](CC(C)C)NC(=O)CNC(=O)[C@H](CO)NC(=O)[C@H](CC(=O)O)NC(C)=O)C(=O)N1CCC[C@H]1C(=O)N[C@@H](CCCNC(=N)N)C(=O)N[C@@H](CC(C)C)C(=O)N[C@@H](CCCNC(=N)N)C(=O)NCC(=O)N[C@@H](CS)C(=O)N[C@@H](CC(=O)O)C(=O)N1CCC[C@H]1C(=O)N[C@@H](CCCNC(=N)N)C(N)=O`, for which the inhibition came out at 50%.

On to `CSCC[C@@H]1NC(=O)[C@@H](NC(=O)[C@H](CC(C)C)NC(=O)CNC(=O)[C@H](CO)NC(=O)[C@H](CC(=O)O)NC(C)=O)CSSC[C@@H](C(=O)N[C@@H](CC(=O)O)C(=O)N2CCC[C@H]2C(=O)N[C@@H](C)C(N)=O)NC(=O)CNC(=O)[C@H](CCCNC(=N)N)NC(=O)[C@H](CC(C)C)NC(=O)[C@H](CCCNC(=N)N)NC(=O)[C@@H]2CCCN2C1=O` (Ac-DSGLCMPRLRGCDPA-NH2; disulfide 5-12), for which the inhibition amounted to 55%.

Turning to `CSCC[C@@H]1NC(=O)[C@@H](NC(=O)[C@H](CC(C)C)NC(=O)[C@H](C)NC(=O)[C@H](CO)NC(=O)[C@H](CC(=O)O)NC(C)=O)CSSC[C@@H](C(=O)N[C@@H](CC(=O)O)C(=O)N2CCC[C@H]2C(=O)N[C@@H](CCCNC(=N)N)C(N)=O)NC(=O)CNC(=O)[C@H](CCCNC(=N)N)NC(=O)[C@H](CC(C)C)NC(=O)[C@H](CCCNC(=N)N)NC(=O)[C@@H]2CCCN2C1=O` (Ac-DSALCMPRLRGCDPR-NH2; disulfide 5-12), the inhibition worked out at 58%.

Consider `CSCC[C@@H]1NC(=O)[C@@H](NC(=O)[C@H](CC(C)C)NC(=O)CNC(=O)[C@H](CO)NC(=O)[C@H](CC(=O)O)NC(C)=O)CSSC[C@@H](C(=O)N[C@@H](CC(=O)O)C(=O)N2CCC[C@H]2C(=O)N[C@@H](CCCNC(=N)N)C(N)=O)NC(=O)CNC(=O)[C@H](CCCNC(=N)N)NC(=O)[C@H](C)NC(=O)[C@H](CCCNC(=N)N)NC(=O)[C@@H]2CCCN2C1=O` (Ac-DSGLCMPRARGCDPR-NH2; disulfide 5-12), for which the inhibition worked out at 35%.

Regarding `CSCC[C@@H]1NC(=O)[C@@H](NC(=O)[C@H](CC(C)C)NC(=O)CNC(=O)[C@H](CO)NC(=O)[C@H](CC(=O)O)NC(C)=O)CSSC[C@@H](C(=O)N[C@@H](CC(=O)O)C(=O)N2CCC[C@H]2C(=O)N[C@@H](CCCNC(=N)N)C(N)=O)NC(=O)CNC(=O)[C@H](CCCNC(=N)N)NC(=O)[C@H](CC(C)C)NC(=O)[C@H](CCCNC(=N)N)NC(=O)[C@H](C)NC1=O` (Ac-DSGLCMARLRGCDPR-NH2; disulfide 5-12), the inhibition was 3%.

Take `CSCC[C@@H]1NC(=O)[C@@H](NC(=O)[C@H](CC(C)C)NC(=O)CNC(=O)[C@H](CO)NC(=O)[C@H](CC(=O)O)NC(C)=O)CSSC[C@@H](C(=O)N[C@@H](C)C(=O)N2CCC[C@H]2C(=O)N[C@@H](CCCNC(=N)N)C(N)=O)NC(=O)CNC(=O)[C@H](CCCNC(=N)N)NC(=O)[C@H](CC(C)C)NC(=O)[C@H](CCCNC(=N)N)NC(=O)[C@@H]2CCCN2C1=O` (Ac-DSGLCMPRLRGCAPR-NH2; disulfide 5-12): the inhibition was 70%.

`CSCC[C@@H]1NC(=O)[C@@H](NC(=O)[C@H](CC(C)C)NC(=O)CNC(=O)[C@H](CO)NC(=O)[C@H](CC(=O)O)NC(C)=O)CSSC[C@@H](C(=O)N[C@@H](CC(=O)O)C(=O)N[C@@H](C)C(=O)N[C@@H](CCCNC(=N)N)C(N)=O)NC(=O)CNC(=O)[C@H](CCCNC(=N)N)NC(=O)[C@H](CC(C)C)NC(=O)[C@H](CCCNC(=N)N)NC(=O)[C@@H]2CCCN2C1=O` (Ac-DSGLCMPRLRGCDAR-NH2; disulfide 5-12) yielded an inhibition of 52%.

In turn, Ac-DSGLSMPRLRGSDPR-NH2 returned an inhibition of 0%.

In the case of `CSCC[C@@H]1NC(=O)[C@@H](NC(=O)[C@H](CC(C)C)NC(=O)CNC(=O)[C@H](CO)NC(=O)[C@H](CC(=O)O)NC(C)=O)CSSC[C@@H](C(=O)N[C@@H](CC(=O)O)C(=O)N2CCC[C@H]2C(=O)N[C@@H](CCCNC(=N)N)C(N)=O)NC(=O)CNC(=O)[C@H](CCCNC(=N)N)NC(=O)[C@H](CC(C)C)NC(=O)[C@H](CCCNC(=N)N)NC(=O)[C@@H]2CCCN2C1=O`, the inhibition is 55%.

`CSCC[C@@H]1NC(=O)[C@@H](NC(=O)[C@H](CC(C)C)NC(=O)CNC(=O)[C@H](C)NC(=O)[C@H](CC(=O)O)NC(C)=O)CSSC[C@@H](C(=O)N[C@@H](CC(=O)O)C(=O)N2CCC[C@H]2C(=O)N[C@@H](CCCNC(=N)N)C(N)=O)NC(=O)CNC(=O)[C@H](CCCNC(=N)N)NC(=O)[C@H](CC(C)C)NC(=O)[C@H](CCCNC(=N)N)NC(=O)[C@@H]2CCCN2C1=O` (Ac-DAGLCMPRLRGCDPR-NH2; disulfide 5-12) displayed an inhibition of 20%.

In the next data set the test system is Mus musculus. The data set is described as follows: Biodistribution in iv dosed dorsal spinal cord of C57-B16 mouse after 10 mins by real time biphoton microscopic analysis. Particulars: in vivo. Format: ADME, organism-based. An outline of the steps:
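C57-Bl6 mice (>7 weeks) anesthetized with ketamine-xylazine (100 mg/kg, 10 mg/kg), T13 laminectomy; 200 μL Rhodamine Red-X-labelled peptide (167 μM in DMSO + PBS) given iv, sometimes with 70 kDa fluorescein dextran. Two-photon imaging (840 nm excitation) of superficial dorsal spinal cord (first 100 μm) from 10 min after injection; scrambled peptide and free dye as controls.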
In the case of `CSCC[C@@H]1NC(=O)[C@H](NC(C)=O)CSSC[C@@H](C(N)=O)NC(=O)CNC(=O)[C@H](CCCNC(=N)N)NC(=O)[C@H](CC(C)C)NC(=O)[C@H](CCCNC(=N)N)NC(=O)[C@@H]2CCCN2C1=O`, the Drug uptake result is “Active”.

Tested on in the next data set: not listed separately
As to the kind of experiment: Half life in Swiss mouse plasma. Format: ADME, cell-free.
Conditions: not given
An outline of the steps: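 Peptide in 0.9% NaCl was spiked into freshly collected Swiss mouse blood at 2 μM nominal (n = 3) and kept at 37 °C for 0, 0.5, 1, 2, 5 and 8 h. Plasma was separated, acidified with formic acid, and protein precipitated with acetonitrile. Analysis was by LC-MS/MS (positive ESI), LLOQ 25-50 nM.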
On to `CSCC[C@@H]1NC(=O)[C@H](NC(C)=O)CSSC[C@@H](C(N)=O)NC(=O)CNC(=O)[C@H](CCCNC(=N)N)NC(=O)[C@H](CC(C)C)NC(=O)[C@H](CCCNC(=N)N)NC(=O)[C@@H]2CSCN2C1=O`, for which the half-life was 1.8 h.

In turn, `CSCC[C@@H]1NC(=O)[C@@H](NC(C)=O)C(C)(C)SSC[C@@H](C(N)=O)NC(=O)CNC(=O)[C@H](CCCNC(=N)N)NC(=O)[C@H](CC(C)C)NC(=O)[C@H](CCCNC(=N)N)NC(=O)[C@@H]2CCCCN2C1=O` gave a half-life of 2.99 h.

`CSCC[C@@H]1NC(=O)[C@H](NC(C)=O)CSSC[C@@H](C(N)=O)NC(=O)CNC(=O)[C@H](CCCNC(=N)N)NC(=O)[C@H](CC(C)C)NC(=O)[C@H](CCCNC(=N)N)NC(=O)[C@@H]2CCCN2C1=O`: the half-life was 3.03 h.

Take `CSCC[C@@H]1NC(=O)[C@@H](NC(C)=O)C(C)(C)SSC[C@@H](C(N)=O)NC(=O)CN(C)C(=O)[C@H](CCCNC(=N)N)NC(=O)[C@H](CC(C)C)NC(=O)[C@H](CCCNC(=N)N)NC(=O)[C@@H]2CSCN2C1=O`: the half-life was 2.9 h.

For the molecule `CSCC[C@@H]1NC(=O)[C@@H](NC(C)=O)CSSC[C@@H](C(N)=O)NC(=O)CNC(=O)[C@H](CCCNC(=N)N)NC(=O)[C@H](CC(C)C)NC(=O)[C@H](CCCNC(=N)N)NC(=O)[C@@H]2CCCN2C1=O`, the half-life is 1.47 h.

For `CSCC[C@@H]1NC(=O)[C@H](NC(C)=O)CSSC[C@@H](C(N)=O)NC(=O)CN(C)C(=O)[C@H](CCCNC(=N)N)NC(=O)[C@H](CC(C)C)NC(=O)[C@H](CCCNC(=N)N)NC(=O)[C@@H]2CSCN2C1=O`, the half-life was 2.26 h. Against the preceding molecule, the half-life is about 1.5-fold higher.

For `CSCC[C@@H]1NC(=O)[C@H](NC(C)=O)C(C)(C)SSC[C@@H](C(N)=O)NC(=O)CNC(=O)[C@H](CCCNC(=N)N)NC(=O)[C@H](CC(C)C)NC(=O)[C@H](CCCNC(=N)N)NC(=O)[C@@H]2CCCCN2C1=O`, the half-life is 1.7 h. This half-life and that of the molecule before are within 1.5-fold of each other.
